High-throughput results (PubChem BioAssay)
Most compounds without a hit are left out; they make up all but 9.6% or so of the library.
TNAP act hi DEA = increases human TNAP activity under high phosphate acceptor concentration | P05186 | purified TNAP, CDP-star luminescence, 1 M DEA, 30 min; active compounds read high; 0 = EDTA background, 1 = DMSO-only activity | activation factor at 20 µM | 200,000 tested, under 10 active | AID 1136;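 active means activation factor at least 2 at 20 µM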
Target sequence (P05186 whole entry, looked up): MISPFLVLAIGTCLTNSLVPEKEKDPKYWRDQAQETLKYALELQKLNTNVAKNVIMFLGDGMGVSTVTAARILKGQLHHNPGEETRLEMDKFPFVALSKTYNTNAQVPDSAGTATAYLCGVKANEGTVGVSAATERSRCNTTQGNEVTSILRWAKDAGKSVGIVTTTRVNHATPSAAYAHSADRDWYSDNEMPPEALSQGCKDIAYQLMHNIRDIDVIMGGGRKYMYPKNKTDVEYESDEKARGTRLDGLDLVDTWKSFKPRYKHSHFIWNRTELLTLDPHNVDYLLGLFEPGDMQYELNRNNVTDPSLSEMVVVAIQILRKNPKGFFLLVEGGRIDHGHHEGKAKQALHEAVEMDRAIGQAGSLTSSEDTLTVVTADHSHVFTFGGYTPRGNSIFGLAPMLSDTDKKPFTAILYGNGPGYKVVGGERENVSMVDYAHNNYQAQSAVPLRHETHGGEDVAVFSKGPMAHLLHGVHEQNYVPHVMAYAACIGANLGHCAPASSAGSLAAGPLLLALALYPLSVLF
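Test system – human TNAP · Doses – 20 µM single point · Incubation – 30 min, room temperature · Signal – luminescent substrate turnover signal · Read-out basis – activation factor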
Lmaj promast = reduces viability of Leishmania major promastigotes. resazurin fluorescence viability. inhibition, % at 10 µM. 9% of 200,000 active. AID 1063; in the data active means inhibition above about 50%;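 further: promastigotes grown with compound for 44 hours at 28 °C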
TNAP inh noacc = TNAP (human) inhibition, acceptor-free conditions; P05186; purified TNAP, CDP-star luminescence, 30 min; inhibition, % at 20 µM; 0.26% of 200,000 active; AID 1012;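 active means tissue-nonspecific alkaline phosphatase inhibition above about 50% at 20 µM in the single-dose screen, limit read from the data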
TNAP inh hi DEA = TNAP (human) inhibition, high acceptor; purified TNAP, CDP-star luminescence, 1 M DEA; inhibition, % at 20 µM; 0.03% of 200,000 active;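 active means over 50% inhibition of tissue-nonspecific alkaline phosphatase at 20 µM in the single-dose screen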
bCat KO growth = beta-catenin-lacking colon tumor cell growth suppression. HCT116 beta-catenin knockout viability, CellTiter-Glo, 60 h; active compounds read low. 1.5% of 140,000 active. viability, % at 10 µM;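 active means viability at or under a set limit, the compound median less 4 SD, cut at about 6% in these data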
HCT116 PTEN-null = growth suppressors of cells with PTEN tumor suppressor deletion; HCT116 PTEN-null viability, CellTiter-Glo, 60 h; active compounds read low; viability, % at 10 µM; 1.2% of 140,000 active;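 active means viability at or below a set limit, 4 SD under the median of all tested compounds, cut at about 3.7% in these data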;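 further: PTEN knockout HCT116 line with beta catenin targeted HCT116 as companion control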
Numbers stand for hits.

CCCCNc1nc2ccccc2[nH]1 was read as TNAP act hi DEA inactive, Lmaj promast inactive, TNAP inh noacc inactive, TNAP inh hi DEA inactive, bCat KO growth inactive and HCT116 PTEN-null inactive.
`COc1cccc(CC2(CO)CCN(Cc3cn(C)nc3C)CC2)c1` gave TNAP act hi DEA inactive, Lmaj promast 75.0, TNAP inh noacc inactive and TNAP inh hi DEA inactive.
`CCC(=O)c1ccc(OCC(O)CN(C)C2CCCCC2)cc1` (stereo not given) gave TNAP act hi DEA inactive, Lmaj promast 92, TNAP inh noacc inactive, TNAP inh hi DEA inactive, bCat KO growth inactive and HCT116 PTEN-null inactive.
`c1ccc2oc(CCc3nc4ccccc4o3)nc2c1` gave TNAP act hi DEA inactive, TNAP inh noacc inactive and TNAP inh hi DEA inactive.
Screening Cc1ccc(S(=O)(=O)CC(c2ccccc2)N2CCCCC2)cc1 (stereo not given) returned TNAP act hi DEA inactive, Lmaj promast inactive, TNAP inh noacc inactive and TNAP inh hi DEA inactive.
`Cc1csc(NS(=O)(=O)c2cccc([N+](=O)[O-])c2)n1` gave TNAP act hi DEA inactive, Lmaj promast inactive, TNAP inh noacc inactive and TNAP inh hi DEA inactive.
Screening OCCC1CN(Cc2cnc(-c3ccccc3)s2)CCN1C1CCCCC1 (stereo not given) returned TNAP act hi DEA inactive, Lmaj promast 81, TNAP inh noacc inactive and TNAP inh hi DEA inactive.
`CC(C)(C)C1CCC(OC(=O)C[N+]2(C)CCCC2)CC1` (stereo not given) gave TNAP act hi DEA inactive, Lmaj promast inactive, TNAP inh noacc inactive and TNAP inh hi DEA inactive.
COc1ccccc1OCc1n[nH]c(=S)n1Cc1ccccc1 was read as TNAP act hi DEA inactive, Lmaj promast inactive, TNAP inh noacc inactive and TNAP inh hi DEA inactive.
Screening COc1ccc(-n2cc(CNCc3cccnc3)c(-c3cccc(F)c3)n2)cc1 returned TNAP act hi DEA inactive, Lmaj promast inactive, TNAP inh noacc inactive and TNAP inh hi DEA inactive.
For CSCCC(NC(=O)c1ccoc1C)C(=O)O (stereo not given) the results were TNAP act hi DEA inactive, Lmaj promast 65.2, TNAP inh noacc inactive, TNAP inh hi DEA inactive, bCat KO growth inactive and HCT116 PTEN-null inactive.
`CC(C)(C)C1=CC(=O)C(N2CCOCC2)=CC1=O` gave TNAP act hi DEA inactive, Lmaj promast inactive, TNAP inh noacc inactive, TNAP inh hi DEA inactive, bCat KO growth 2.0 and HCT116 PTEN-null 2.0.
For COc1cccc(CC2(CO)CCN(Cc3ccc(NC(C)=O)cc3)CC2)c1 the results were TNAP act hi DEA inactive, Lmaj promast inactive, TNAP inh noacc inactive and TNAP inh hi DEA inactive.
Screening O=C(CSc1nnnn1-c1ccc(F)cc1)c1ccc(O)c(O)c1 returned TNAP act hi DEA inactive, Lmaj promast inactive, TNAP inh noacc 75 and TNAP inh hi DEA inactive.
COCc1ccc(CN2CCCC(CO)(Cc3ccccc3)C2)o1 (stereo not given) was read as TNAP act hi DEA inactive, Lmaj promast inactive, TNAP inh noacc inactive and TNAP inh hi DEA inactive.
`CCOC(=O)CNCCC(=O)c1ccc(Br)cc1` gave TNAP act hi DEA inactive, Lmaj promast 63, TNAP inh noacc inactive, TNAP inh hi DEA inactive, bCat KO growth inactive and HCT116 PTEN-null inactive.
For Cc1cc(OCC(=O)N(C(C)C)C(C)C)ccc1Cl the results were TNAP act hi DEA inactive, Lmaj promast inactive, TNAP inh noacc inactive and TNAP inh hi DEA inactive.
OCC1(Cc2ccccc2)CCN(Cc2ccc(-c3ccco3)cc2)CC1 was read as TNAP act hi DEA inactive, Lmaj promast 91, TNAP inh noacc inactive and TNAP inh hi DEA inactive.
For Cc1sc2ncnc(N/N=C/c3ccccc3O)c2c1C the results were TNAP act hi DEA inactive, Lmaj promast 100, TNAP inh noacc inactive, TNAP inh hi DEA inactive, bCat KO growth inactive and HCT116 PTEN-null inactive.
CC(C)CN1C(=O)C(=Nc2cccnc2)c2ccccc21 was read as TNAP act hi DEA inactive, Lmaj promast 82.2, TNAP inh noacc inactive and TNAP inh hi DEA inactive.
`CC1=C/C(=N\OC(=O)/C=C/c2ccccc2)C(C)=CC1=O` gave TNAP act hi DEA inactive, Lmaj promast 100, TNAP inh noacc inactive, TNAP inh hi DEA inactive, bCat KO growth inactive and HCT116 PTEN-null inactive.
`CCOC(=O)c1c(-c2ccc(OC)cc2)csc1NC(=O)CCN1CCOCC1` gave TNAP act hi DEA inactive, Lmaj promast 84, TNAP inh noacc inactive and TNAP inh hi DEA inactive.
For COc1cccc(NC(=S)N(Cc2ccccn2)Cc2ccccc2Cl)c1 the results were TNAP act hi DEA inactive, Lmaj promast 62, TNAP inh noacc inactive and TNAP inh hi DEA inactive.
For COc1ccc(CN2CCNC(=O)C2CC(=O)NCCSc2nccn2C)cc1OC (stereo not given) the results were TNAP act hi DEA inactive, Lmaj promast inactive, TNAP inh noacc inactive and TNAP inh hi DEA inactive.
For Cc1cccc(-[n+]2c(C)cc(C)c3c(=O)[nH]c(=O)[nH]c32)c1 the results were TNAP act hi DEA inactive, Lmaj promast inactive, TNAP inh noacc inactive, TNAP inh hi DEA inactive, bCat KO growth inactive and HCT116 PTEN-null inactive.
`CC(C)c1nnc(NC(=O)CSc2nnc(-c3ccco3)o2)s1` gave TNAP act hi DEA inactive, Lmaj promast inactive, TNAP inh noacc inactive and TNAP inh hi DEA inactive.
`O=C(COc1ccc(S(=O)(=O)N2CCCC2)cc1)NCC1CCCO1` (stereo not given) gave TNAP act hi DEA inactive, Lmaj promast inactive, TNAP inh noacc inactive and TNAP inh hi DEA inactive.
c1ccc(Cn2cnc3ccccc32)cc1 was read as TNAP act hi DEA inactive, Lmaj promast inactive, TNAP inh noacc inactive, TNAP inh hi DEA inactive, bCat KO growth inactive and HCT116 PTEN-null inactive.
`CCN(CC(O)CON=C1c2ccccc2-c2ccccc21)S(=O)(=O)c1ccc(C)cc1` (stereo not given) gave TNAP act hi DEA inactive, Lmaj promast 100, TNAP inh noacc inactive, TNAP inh hi DEA inactive, bCat KO growth inactive and HCT116 PTEN-null inactive.
Cc1ccc(NC(=O)c2nc[nH]c2C(=O)Nc2ccc(C)cc2)cc1 was read as TNAP act hi DEA inactive, Lmaj promast inactive, TNAP inh noacc inactive, TNAP inh hi DEA inactive, bCat KO growth inactive and HCT116 PTEN-null inactive.
`CC(C)Cn1cc(F)c(=O)n(CC(C)C)c1=O` gave TNAP act hi DEA inactive, Lmaj promast inactive, TNAP inh noacc inactive and TNAP inh hi DEA inactive.
`COc1ccc(/C=C/C(=O)c2ccc(OC)cc2OC)c(OC)c1` gave TNAP act hi DEA inactive, Lmaj promast inactive, TNAP inh noacc inactive and TNAP inh hi DEA inactive.
